Experimental data published in ChEMBL document CHEMBL1131154, “Quantitative structure-activity relationships of 2, 4-diamino-5-(2-X-benzyl)pyrimidines versus bacterial and avian dihydrofolate reductase” (J Med Chem, 1998).

Assays:
Dihydrofolate reductase [1] = molecular target: T1, Dihydrofolate reductase (Gallus gallus, UniProt P00378); assay: Inhibition of chicken liver Dihydrofolate reductase (dihydrofolate reductase)
T1 sequence (P00378 whole entry): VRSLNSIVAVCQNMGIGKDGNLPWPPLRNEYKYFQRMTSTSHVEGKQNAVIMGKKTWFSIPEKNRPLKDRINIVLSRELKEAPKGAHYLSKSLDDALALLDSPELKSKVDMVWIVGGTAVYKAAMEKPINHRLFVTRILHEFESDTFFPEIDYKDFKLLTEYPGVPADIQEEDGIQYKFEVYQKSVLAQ
Method in brief: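 Chicken liver DHFR vial (0.19 unit/mL) dissolved in 24 mL of 200 μM NADPH. Inhibitors in DMSO, final ≤0.5%. Activity with and without inhibitor read at 340 nm by stopped-flow spectrophotometry as NADPH is oxidized and dihydrofolate reduced.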

[2] = Selectivity measured as log[1/Ki(Lactobacillus casei DHFR)]-log[1/Ki(chicken liver DHFR)]
Method in brief: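 Selectivity index calculated as log(1/Ki) for L. casei DHFR minus log(1/Ki) for chicken liver DHFR. Both Ki values came from stopped-flow 340 nm NADPH-oxidation assays, with jackknife estimation.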

Dihydrofolate reductase [3] = molecular target: Dihydrofolate reductase (Lactobacillus casei, UniProt P00381); assay: Inhibition of Dihydrofolate reductase from Lactobacillus casei; set-up: species or system Lacticaseibacillus casei
Sequence of Dihydrofolate reductase (Lactobacillus casei, UniProt P00381) (P00381 whole entry): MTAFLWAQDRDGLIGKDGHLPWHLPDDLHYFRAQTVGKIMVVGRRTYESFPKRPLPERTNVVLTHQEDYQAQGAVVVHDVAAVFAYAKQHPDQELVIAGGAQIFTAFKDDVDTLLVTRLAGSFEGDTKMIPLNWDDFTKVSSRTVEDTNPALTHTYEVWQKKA
Method in brief: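 L. casei DHFR, from lyophilized powder, dissolved to about 0.5 unit/mL in 0.05 M Tris pH 7.20 with 50 mM mercaptoethanol and stored at −20 °C. Dihydrofolate and NADPH solutions kept at 0 °C. Inhibitors in DMSO, final ≤0.5%. Stopped-flow spectrophotometry at 340 nm followed NADPH oxidation and dihydrofolate reduction. Ki with 95% confidence limits by jackknife.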

Ki (Dihydrofolate reductase [1]) [µM] | Selectivity index [2] | Ki (Dihydrofolate reductase [3]) [µM] | Compound
9.12 | -0.3 | 18.2 | Nc1ncc(Cc2ccccc2OCc2ccccc2)c(N)n1
 | 0.09 | 20 | CCOc1ccccc1Cc1cnc(N)nc1N
8.71 | -0.12 | 11.5 | Nc1ncc(Cc2ccccc2I)c(N)n1
39.8 | 0.15 | 28.2 | COCc1ccccc1Cc1cnc(N)nc1N
7.94 | -1.1 | 100 | CCCCCCOc1ccccc1Cc1cnc(N)nc1N
28.8 | 0.46 | 10 | COc1ccccc1Cc1cnc(N)nc1N
 | 1.48 |  | COc1cccc(Cc2cnc(N)nc2N)c1
33.9 | -0.37 | 79.4 | NC(=O)COc1ccccc1Cc1cnc(N)nc1N
17.4 | 0.26 | 9.55 | Nc1ncc(Cc2ccccc2Cl)c(N)n1
 | -0.61 | 35.5 | CCCCOc1ccccc1Cc1cnc(N)nc1N
22.9 | -0.57 | 85.1 | CS(=O)(=O)Oc1ccccc1Cc1cnc(N)nc1N
89.1 | -0.09 | 110 | Nc1ncc(Cc2ccccc2O)c(N)n1
12.3 | 0.09 | 10 | Nc1ncc(Cc2ccccc2Br)c(N)n1
 | 0.49 |  | Nc1ncc(Cc2ccccc2)c(N)n1
21.4 | 0.2 | 13.5 | C=CCOc1ccccc1Cc1cnc(N)nc1N
 | 0.49 | 9.55 | Cc1ccccc1Cc1cnc(N)nc1N
43.7 | 0.66 | 9.55 | Nc1ncc(Cc2ccccc2F)c(N)n1
